Experimental findings from ChEMBL document CHEMBL4359826, “Preparation of bivalent agonists for targeting the mu opioid and cannabinoid receptors” (Eur J Med Chem, 2019) are described below.

Experiment [1] deals with T1, Cannabinoid receptor (Rattus norvegicus, UniProt Q9QZN9+P20272). The experiment is described as follows: Displacement of [3H]JWH-018 from CB1R/CB2R in Wistar rat brain membranes after 60 mins by liquid scintillation analysis. The format is cell membranes. For orientation: In a radioligand displacement assay an active substance lowers the binding of a labelled ligand.

For experiment [2], the target named is T1, Cannabinoid receptor. The format is cell membranes, Wistar, Brain, Membranes.
Experiment [3] is described as follows: Agonist activity at MOR/CB1R/CB2R receptor in Wistar rat brain membranes after 60 mins by [35S]-GTPgammaS binding assay. The format is cell membranes.
The species entered for experiment [4] is Rattus norvegicus. The conditions noted are these: Wistar, Brain, Membranes, at 10 µM.
The target of the next experiment is Mu-type opioid receptor (Rattus norvegicus, UniProt P33535). Nature of the experiment: Displacement of [3H]DAMGO from MOR in Wistar rat brain membranes after 60 mins by liquid scintillation analysis. The format is cell membranes.
Mu-type opioid receptor, sequence (P33535 whole entry): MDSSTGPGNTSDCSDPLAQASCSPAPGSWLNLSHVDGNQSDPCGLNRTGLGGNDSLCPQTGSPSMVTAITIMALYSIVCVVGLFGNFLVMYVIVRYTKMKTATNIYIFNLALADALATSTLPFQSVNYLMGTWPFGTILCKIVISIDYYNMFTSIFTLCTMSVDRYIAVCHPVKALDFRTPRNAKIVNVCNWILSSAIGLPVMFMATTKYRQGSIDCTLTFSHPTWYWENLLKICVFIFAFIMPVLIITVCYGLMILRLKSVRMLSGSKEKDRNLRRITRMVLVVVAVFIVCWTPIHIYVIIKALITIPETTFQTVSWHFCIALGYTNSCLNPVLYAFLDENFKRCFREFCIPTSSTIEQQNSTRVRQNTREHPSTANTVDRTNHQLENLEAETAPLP
The target in experiment [5] is Delta-type opioid receptor (Rattus norvegicus, UniProt P33533). The experiment is described as follows: Displacement of [3H]Ile5,6-deltorphin-2 from DOR in Wistar rat brain membranes after 60 mins by liquid scintillation analysis. Type of experiment: cell membranes.
Delta-type opioid receptor, sequence (P33533 whole entry): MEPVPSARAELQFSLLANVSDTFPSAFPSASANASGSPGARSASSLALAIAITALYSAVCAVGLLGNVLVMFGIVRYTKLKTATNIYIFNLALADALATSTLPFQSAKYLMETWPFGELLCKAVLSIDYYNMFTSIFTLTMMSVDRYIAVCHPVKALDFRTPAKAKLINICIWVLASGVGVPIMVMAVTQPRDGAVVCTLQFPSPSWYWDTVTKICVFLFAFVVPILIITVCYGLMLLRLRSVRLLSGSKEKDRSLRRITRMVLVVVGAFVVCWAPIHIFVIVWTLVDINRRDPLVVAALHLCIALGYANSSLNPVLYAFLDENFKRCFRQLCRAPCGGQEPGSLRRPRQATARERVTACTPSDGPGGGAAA
The target in experiment [6] is Kappa-type opioid receptor (Cavia porcellus, UniProt P41144). Type of experiment: cell membranes, Brain, Membranes.
Kappa-type opioid receptor, sequence (P41144 whole entry): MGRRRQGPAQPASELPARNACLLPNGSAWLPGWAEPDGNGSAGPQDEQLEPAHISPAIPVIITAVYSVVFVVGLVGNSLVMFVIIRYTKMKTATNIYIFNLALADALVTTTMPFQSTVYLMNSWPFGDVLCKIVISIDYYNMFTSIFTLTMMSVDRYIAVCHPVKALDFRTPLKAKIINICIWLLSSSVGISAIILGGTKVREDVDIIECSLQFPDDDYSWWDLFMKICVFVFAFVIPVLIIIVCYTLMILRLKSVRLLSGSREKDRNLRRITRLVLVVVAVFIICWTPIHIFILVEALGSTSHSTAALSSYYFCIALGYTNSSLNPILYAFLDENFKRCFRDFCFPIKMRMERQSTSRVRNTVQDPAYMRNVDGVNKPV
The target in experiment [7] is Mu-type opioid receptor (Rattus norvegicus) (UniProt P33535). The experiment is described as follows: Antagonist activity at MOR in Wistar rat brain membranes at 10 uM in presence of oxycodone after 60 mins by [35S]-GTPgammaS binding assay relative to control. Type of experiment: functional, cell membranes. The essentials: (§1)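 Rat brain membranes (30 µg protein/tube) incubated 60 min at 30 °C with 0.05 nM [35S]GTPγS and ligand at 10^-10–10^-5 M. Buffer: 50 mM Tris-HCl pH 7.4 with 30 µM GDP, 100 mM NaCl, 3 mM MgCl2, 1 mM EGTA. Nonspecific binding taken with 10 µM GTPγS; basal set as 100%. Filtration and scintillation counting; n≥3.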
Mu-type opioid receptor (Rattus norvegicus), sequence (P33535 whole entry): as the sequence (P33535 whole entry) above
(In general: Binding of GTPγS marks nucleotide exchange on a G protein.)

Experiment [8] shares this target. Nature of the experiment: Antagonist activity at MOR in Wistar rat brain membranes at 10 uM in presence of Tyr-D-Ala-Gly-Phe-NH2 after 60 mins by [35S]-GTPgammaS binding assay relative to control. The format is functional, cell membranes. In a few lines:
as §1

Experiment [9] addresses T2, Cannabinoid receptor (Rattus norvegicus) (UniProt Q9QZN9+P20272). The experiment is described as follows: Antagonist activity at CB1R/CB2R in Wistar rat brain membranes at 10 uM in presence of JWH-018 after 60 mins by [35S]-GTPgammaS binding assay relative to control. Type of experiment: functional, cell membranes. The essentials: (§2)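 Rat brain membranes (30 µg protein/tube) incubated 60 min at 30 °C with 0.05 nM [35S]GTPγS and ligand at 10^-10–10^-5 M. Buffer: 50 mM Tris-HCl pH 7.4 with 30 µM GDP, 100 mM NaCl, 3 mM MgCl2, 1 mM EGTA. […] Nonspecific binding taken with 10 µM GTPγS; basal set as 100%. Filtration and scintillation counting; n≥3.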

Experiment [10] is filed under the species Rattus norvegicus. The experiment is described as follows: Antagonist activity at MOR/CB1R/CB2R in Wistar rat brain membranes at 10 uM in presence of N-[6-[[2-[[(4R,4aS,7aR,12bS)-4a-hydroxy-9-methoxy-3-methyl-2,4,5,6,7a,13-hexahydro-1H-4,12-methanobenzofuro[3,2-e]isoquinoline-7-ylidene]amino]oxyacetyl]amino]hexyl]-6-[3-(naphthalene-1-carbonyl)indol-1-yl]hexanamide after 60 mins by [35S]-GTPgammaS binding assay relative to control. Type of experiment: cell membranes. In a few lines: as §2

The species named for experiment [11] is Rattus norvegicus. The experiment is described as follows: Antagonist activity at MOR/CB1R/CB2R in Wistar rat brain membranes at 10 uM in presence of (S)-N-((2R,8S)-18-(3-(1-naphthoyl)-1H-indol-1-yl)-8-benzyl-3,6,9,12-tetraoxo-4,7,10,13-tetraazaoctadecan-2-yl)-2-amino-3-(4-hydroxyphenyl)propanamide after 60 mins by liquid scintillation analysis relative to control. Type of experiment: cell membranes. In a few lines:
as §2

The target of experiment [12] is T2, Cannabinoid receptor (Rattus norvegicus). The experiment is described as follows: Displacement of [3H]JWH-018 from CB1R/CB2R in Wistar rat brain membranes at 10 uM after 60 mins by liquid scintillation analysis. The format is cell membranes. In a few lines: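 Whole rat brain membranes (cerebellum removed; 0.3–0.5 mg/mL protein) in 50 mM Tris-HCl pH 7.4 with 2.5 mM EGTA, 5 mM MgCl2 and 0.5 mg/mL fatty-acid-free BSA, 30 °C. Kinetics used 0.6 nM [3H]JWH-018: association over 0–90 min, dissociation started with 10 µM JWH-018 after 60 min. Saturation over 0.5–35 nM. Competitors at 10^-11–10^-5 M, 60 min. Nonspecific binding with 10 µM JWH-018. Filtration onto PEI-soaked GF/B filters; n≥3.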

The source made the active and inactive calls. The calls are words filed in the database; no cut-off is given here. Where only a bound is given, the exact number is not on record here.

T2 sequence (P20272 whole entry, looked up): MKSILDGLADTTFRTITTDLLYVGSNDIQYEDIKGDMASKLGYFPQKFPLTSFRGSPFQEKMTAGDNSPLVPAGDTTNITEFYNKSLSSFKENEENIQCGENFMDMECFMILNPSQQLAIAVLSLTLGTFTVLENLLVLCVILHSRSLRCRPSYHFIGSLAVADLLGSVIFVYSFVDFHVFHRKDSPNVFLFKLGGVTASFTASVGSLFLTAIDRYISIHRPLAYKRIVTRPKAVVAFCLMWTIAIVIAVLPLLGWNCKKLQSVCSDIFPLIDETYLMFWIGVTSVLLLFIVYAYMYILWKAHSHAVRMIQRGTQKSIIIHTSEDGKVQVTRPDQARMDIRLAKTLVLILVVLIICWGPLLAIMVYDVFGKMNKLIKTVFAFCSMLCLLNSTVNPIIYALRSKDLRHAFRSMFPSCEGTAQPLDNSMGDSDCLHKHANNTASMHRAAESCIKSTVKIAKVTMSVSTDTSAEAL
T2 sequence (Q9QZN9 whole entry, looked up): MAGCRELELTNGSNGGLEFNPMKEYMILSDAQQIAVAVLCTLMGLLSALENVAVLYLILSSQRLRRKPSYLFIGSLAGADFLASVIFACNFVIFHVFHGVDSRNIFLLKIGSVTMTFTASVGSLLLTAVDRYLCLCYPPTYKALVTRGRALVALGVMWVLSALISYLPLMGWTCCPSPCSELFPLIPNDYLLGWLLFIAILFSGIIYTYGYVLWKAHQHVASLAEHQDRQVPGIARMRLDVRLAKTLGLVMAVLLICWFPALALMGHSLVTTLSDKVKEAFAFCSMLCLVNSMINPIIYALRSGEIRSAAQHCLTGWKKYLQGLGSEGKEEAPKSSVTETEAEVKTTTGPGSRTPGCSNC

`O=C(O)CCCCCn1cc(C(=O)c2cccc3ccccc23)c2ccccc21`: the figures for the Ki on Cannabinoid receptor [1] and at Cannabinoid receptor [2] were 0.247 µM and 0.205 µM, respectively. The compound further displayed an EC50 in experiment [3] of 4.22 µM. In the experiment filed under Rattus norvegicus [4], the Emax was 81%.

Consider `CCCCCn1cc(C(=O)c2cccc3ccccc23)c2cc(Br)ccc21`, for which the Ki at Cannabinoid receptor [1] stood at 0.059 µM.

As to H-PVNFKFL-OH, the Ki on Cannabinoid receptor [1] was above 10 µM.

With `COc1ccc2c3c1O[C@H]1/C(=N\OCC(=O)NCCCCCCN)CC[C@@]4(O)[C@@H](C2)N(C)CC[C@]314`, the Ki at Mu-type opioid receptor is 0.041 µM; in experiment [5], 0.659 µM; in experiment [6], 0.38 µM. Besides, in [3], the EC50 came out at 0.305 µM. Besides, the maximal response (Emax) in the experiment filed under Rattus norvegicus [4] was determined as 111%.

In the case of `COc1ccc2c3c1O[C@H]1/C(=N\OCC(=O)NCCNC(=O)CCCCCn4cc(C(=O)c5cccc6ccccc56)c5ccccc54)CC[C@@]4(O)[C@@H](C2)N(C)CC[C@]314`, the Ki at Cannabinoid receptor [1] was 0.255 µM; on Mu-type opioid receptor it was 0.033 µM; in experiment [5], 0.623 µM; in experiment [6] it was 0.337 µM; at Cannabinoid receptor [2], 0.0093 µM. The Emax in experiment [7] amounted to 101%; in [8] it was 102%; in experiment [9], 107%; in the experiment filed under Rattus norvegicus [10] it was 102%; in the experiment listed under Rattus norvegicus [11], 103%; in the experiment filed under Rattus norvegicus [4], 100%.

Turning to `C[C@@H](NC(=O)[C@@H](N)Cc1ccc(O)cc1)C(=O)NCC(=O)N[C@@H](Cc1ccccc1)C(=O)NCCCCCn1cc(C(=O)c2cccc3ccccc23)c2ccccc21`, the Ki on Cannabinoid receptor [1] was 1.013 µM; on Mu-type opioid receptor, 0.05 µM; in experiment [5] it was 0.214 µM; in [6] it was 0.231 µM; at Cannabinoid receptor [2], 0.823 µM. The EC50 in [3] was 1.8 µM. In the experiment filed under Rattus norvegicus [4], this compound showed an Emax of 110%.

With `NCCCCCn1cc(C(=O)c2cccc3ccccc23)c2ccccc21`, the Ki at Cannabinoid receptor [1] turned out to be 0.19 µM; at Cannabinoid receptor [2], 0.269 µM. In the experiment listed under Rattus norvegicus [4], the Emax came out at 102%.

Regarding `COc1ccc2c3c1O[C@H]1/C(=N\OCC(=O)NCCN)CC[C@@]4(O)[C@@H](C2)N(C)CC[C@]314`, the inhibition constant Ki was found to be 0.017 µM at Mu-type opioid receptor, 0.533 µM in experiment [5] and 0.471 µM in experiment [6]. The EC50 in [3] was 0.45 µM. In the experiment listed under Rattus norvegicus [4], this compound came in with a maximum response (Emax) of 113%.

On Cannabinoid receptor [1], H-RVDPVNFKLLSH-OH had a Ki above 10 µM.

Take `CC(=O)NCCCCCn1cc(C(=O)c2cccc3ccccc23)c2ccccc21`: the Ki is 0.145 µM on Cannabinoid receptor [1] and 0.149 µM on Cannabinoid receptor [2]. The same compound returned a half-maximal effective concentration (EC50) in experiment [3] of 2.15 µM. Moreover, the Emax in the experiment listed under Rattus norvegicus [4] was 83%.

Take `C=CCN1CC[C@]23c4c5ccc(O)c4O[C@H]2C(=O)CC[C@@]3(O)[C@H]1C5`: the result in experiment [12] was inactive.

On to `NC(=O)[C@H](Cc1ccccc1)NC(=O)[C@H](Cc1ccccc1)NC(=O)[C@@H]1CCCN1C(=O)[C@@H](N)Cc1ccc(O)cc1`, for which the result in experiment [12] was inactive.

As for `C[C@@H](NC(=O)[C@@H](N)Cc1ccc(O)cc1)C(=O)NCC(=O)N[C@@H](Cc1ccccc1)C(=O)NCCC(=O)NCCCCCn1cc(C(=O)c2cccc3ccccc23)c2ccccc21`, the Ki on Cannabinoid receptor [1] is 0.919 µM; at Mu-type opioid receptor, 0.048 µM; in experiment [5], 0.19 µM; in experiment [6], 0.151 µM; at Cannabinoid receptor [2], 1.216 µM. The response in experiment [3] was half-maximal at 0.018 µM (EC50). Besides, in the experiment listed under Rattus norvegicus [4], the Emax was determined as 114%.

In the case of `Cc1c(C(=O)NN2CCCCC2)nn(-c2ccc(Cl)cc2Cl)c1-c1ccc(Cl)cc1`, the maximum response (Emax) in [9] was 100%.

Take `COc1ccc2c3c1O[C@H]1/C(=N\OCC(=O)NCCCOCCOCCOCCCNC(=O)CCCCCn4cc(C(=O)c5cccc6ccccc56)c5ccccc54)CC[C@@]4(O)[C@@H](C2)N(C)CC[C@]314`: the Ki on Cannabinoid receptor [1] came out at 0.183 µM; at Mu-type opioid receptor it was 0.02 µM; in experiment [5], 0.386 µM; in experiment [6], 0.186 µM; at Cannabinoid receptor [2] it was 0.078 µM. The Emax in experiment [7] came out at 100%; in [8], 97%; in [9], 110%; in the experiment listed under Rattus norvegicus [10] it was 101%; in the experiment listed under Rattus norvegicus [11], 99%; in the experiment filed under Rattus norvegicus [4], 99%.

For the compound `COc1ccc2c3c1O[C@H]1/C(=N\OCC(=O)NCCCOCCOCCOCCCN)CC[C@@]4(O)[C@@H](C2)N(C)CC[C@]314`, the Ki on Mu-type opioid receptor turned out to be 0.074 µM; in experiment [5], 0.757 µM; in experiment [6], 0.503 µM. This compound also came in with a half-maximal effective concentration (EC50) in experiment [3] of 0.2 µM. The compound further showed an Emax in the experiment filed under Rattus norvegicus [4] of 112%.

Regarding `COc1ccc2c3c1O[C@H]1/C(=N\OCC(=O)O)CC[C@@]4(O)[C@@H](C2)N(C)CC[C@]314`, the inhibition constant Ki on Mu-type opioid receptor is 0.024 µM; in [5], 0.11 µM; in experiment [6], above 10 µM. The compound also came in with an EC50 in experiment [3] of 0.225 µM. Further, in the experiment filed under Rattus norvegicus [4], the maximal response (Emax) worked out at 109%.

For the compound `NC(=O)[C@H](Cc1ccccc1)NC(=O)[C@H](Cc1c[nH]c2ccccc12)NC(=O)[C@@H]1CCCN1C(=O)[C@@H](N)Cc1ccc(O)cc1`, the outcome in experiment [12] was inactive.

For the compound `CN1CC[C@]23c4c5ccc(O)c4O[C@H]2[C@@H](O)C=C[C@H]3[C@H]1C5`, the outcome in experiment [12] was inactive.

Regarding `C[C@@H](NC(=O)[C@@H](N)Cc1ccc(O)cc1)C(=O)NCC(=O)N[C@@H](Cc1ccccc1)C(=O)NCCCC(=O)NCCCCCn1cc(C(=O)c2cccc3ccccc23)c2ccccc21`, the Ki came out at 0.928 µM on Cannabinoid receptor [1]; 0.02 µM on Mu-type opioid receptor; 0.092 µM in [5]; 0.05 µM in [6]; 1.042 µM on Cannabinoid receptor [2]. In experiment [3], this compound yielded an EC50 of 0.06 µM. The same compound had an Emax in the experiment filed under Rattus norvegicus [4] of 125%.

In turn, `CC(C)C[C@H](NC(=O)[C@H](Cc1ccccc1)NC(=O)[C@H](CCCCN)NC(=O)[C@H](Cc1ccccc1)NC(=O)[C@H](CC(N)=O)NC(=O)[C@@H](NC(=O)[C@@H]1CCCN1)C(C)C)C(=O)N[C@@H](CO)C(=O)N[C@@H](Cc1cnc[nH]1)C(=O)O` [HEMOPRESSIN] had a Ki at Cannabinoid receptor [1] of 2.793 µM.

The term Ki denotes the equilibrium dissociation constant of an inhibitor or competing ligand from its target. Low values mean a stronger hold on the target, high ones a looser hold on the target. The EC50 is the concentration that produces a half-maximal response. Low readings indicate an effect from little substance, high ones a need for much substance. One may read the Emax as the maximal effect, on the per cent scale that the assay sets.
